Source: ChEMBL document CHEMBL1629488, “Synthesis and biological evaluation of 2-(3',4',5'-trimethoxybenzoyl)-3-aryl/arylaminobenzo[b]thiophene derivatives as a novel class of antiproliferative agents” (Eur J Med Chem, 2010)
Activity calls are given as the source filed them. The calls are words filed in the database; no cut-off is given here.

Legend:
HeLa [1] = assay: Induction of apoptosis in human HeLa cells assessed as ROS production after 24 to 48 hrs using H2-DCFDA staining by flow cytometry; assay type: functional, cell-based
How it was run: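 ROS probe: after 24 or 48 h exposure, HeLa cells resuspended in HBSS with 0.1 μM H2DCFDA, incubated 30 min at 37 °C, spun and resuspended in HBSS; fluorescence recorded by flow cytometry, excitation 488 nm, emission 530 nm.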

HeLa [2] = assay: Antiproliferative activity against human HeLa cells assessed as cell viability after 72 hrs by MTT assay; assay type: functional, cell-based
How it was run: (§1)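 A549 and HeLa cells grown in DMEM with 10% FBS and penicillin/streptomycin. Plated at 8 × 10^3 cells/well and held 18 h at 37 °C in 5% CO2. Medium replaced with compound in complete medium at varied concentrations for 72 h at 37 °C, then MTT read.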

Jurkat [3] = assay: Cell cycle arrest in human Jurkat cells assessed as accumulation at G2/M phase after 24 hrs using propidium iodide staining by flow cytometry; assay type: functional, cell-based
How it was run: (§2)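 Exponentially growing cells (5 × 10^5) exposed to graded compound levels, 0.312 to 5 μM, for 24 or 48 h; collected, fixed in ice-cold 70% ethanol, treated with lysis buffer containing RNase A and 0.1% Triton X-100, stained with propidium iodide; DNA content read by flow cytometry. Mean ± SEM of two independent experiments.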

HeLa [4] = assay: Induction of apoptosis in human HeLa cells assessed as early apoptotic cells at 0.62 uM after 24 hrs using FITC-conjugated annexin V and propidium iodide staining by flow cytometry assay (RVb = 1.5 %); assay type: functional
HeLa [5] = assay: Induction of apoptosis in human HeLa cells assessed as increase of Bcl-2 protein expression up to 2.5 uM after 24 to 48 hrs by Western blot analysis; assay type: functional, cell-based
How it was run: (§3)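 Treated cells washed twice in ice-cold PBS, lysed 30 min on ice, lysate cleared at 15000×g, 4 °C, 10 min; protein by BCA. 20 μg per lane on SDS-PAGE (7.5–15%), PVDF transfer, overnight block at 4 °C; primary antibodies 2 h at room temperature, peroxidase secondaries 60 min, ECL detection; β-actin loading control.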

HeLa [6] = assay: Induction of apoptosis in human HeLa cells assessed as necrotic cells at 1.25 uM after 24 hrs using FITC-conjugated annexin V and propidium iodide staining by flow cytometry assay (RVb = 1.9 %); assay type: functional
HeLa [7] = assay: Induction of apoptosis in human HeLa cells assessed as late apoptotic cells at 5 uM after 24 hrs using FITC-conjugated annexin V and propidium iodide staining by flow cytometry assay (RVb = 1.9 %); assay type: functional
Jurkat [8] = assay: Cell cycle arrest in human Jurkat cells assessed as accumulation at G1 phase at 1.25 uM after 24 hrs using propidium iodide staining by flow cytometry relative to control; assay type: functional; how it was run: as §2
Jurkat [9] = assay: Cell cycle arrest in human Jurkat cells assessed as accumulation at G2/M phase at 1.25 uM after 24 hrs using propidium iodide staining by flow cytometry relative to control; assay type: functional; how it was run: as §2
HeLa [10] = assay: Upregulation of cyclin B1 protein expression in human HeLa cells after 24 to 48 hrs by Western blot analysis; assay type: functional, cell-based; how it was run: as §3
HeLa [11] = assay: Induction of apoptosis in human HeLa cells assessed as late apoptotic cells at 0.62 uM after 24 hrs using FITC-conjugated annexin V and propidium iodide staining by flow cytometry assay (RVb = 1.9 %); assay type: functional
HL-60 = assay: Antiproliferative activity against human HL60 cells after 72 hrs by MTT assay; assay type: functional, cell-based; details: HL-60, 72 h
HeLa [12] = assay: Induction of apoptosis in human HeLa cells assessed as necrotic cells at 0.62 uM after 24 hrs using FITC-conjugated annexin V and propidium iodide staining by flow cytometry assay (RVb = 1.9 %); assay type: functional
HeLa [13] = assay: Upregulation of cdc25c protein expression in human HeLa cells at 0.6 to 2.5 uM after 24 to 48 hrs by Western blot analysis; assay type: functional, cell-based; how it was run: as §3
HeLa [14] = assay: Cell cycle arrest in human HeLa cells assessed as accumulation at G2/M phase at 0.625 uM after 24 hrs using propidium iodide staining by flow cytometry relative to control; assay type: functional; how it was run: as §2
HeLa [15] = assay: Induction of apoptosis in human HeLa cells assessed as late apoptotic cells at 2.5 uM after 24 hrs using FITC-conjugated annexin V and propidium iodide staining by flow cytometry assay (RVb = 1.9 %); assay type: functional
HeLa [16] = assay: Induction of apoptosis in human HeLa cells assessed as viable cells at 5 uM after 24 hrs using FITC-conjugated annexin V and propidium iodide staining by flow cytometry assay (RVb = 94.7 %); assay type: functional; details: read-out: Activity
HeLa [17] = assay: Induction of apoptosis in human HeLa cells assessed as early apoptotic cells at 2.5 uM after 24 hrs using FITC-conjugated annexin V and propidium iodide staining by flow cytometry assay (RVb = 1.5 %); assay type: functional
HeLa [18] = assay: Induction of apoptosis in human HeLa cells assessed as viable cells at 0.62 uM after 24 hrs using FITC-conjugated annexin V and propidium iodide staining by flow cytometry assay (RVb = 94.7 %); assay type: functional; details: read-out: Activity
HeLa [19] = assay: Induction of apoptosis in human HeLa cells assessed as loss of mitochondrial membrane potential at 0.625 to 2.5 uM using Rho123 staining by flow cytometry; assay type: functional, cell-based; details: TDE = time-dependent effect
How it was run: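 After 24 or 48 h exposure, HeLa cells were pelleted, resuspended in HBSS with 0.1 μM rhodamine 123, held 20 min at 37 °C, spun and resuspended in HBSS; fluorescence read by flow cytometry. Mean ± S.E.M. of 3 independent experiments.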

HeLa [20] = assay: Induction of apoptosis in human HeLa cells assessed as early apoptotic cells at 1.25 uM after 24 hrs using FITC-conjugated annexin V and propidium iodide staining by flow cytometry assay (RVb = 1.5 %); assay type: functional
HeLa [21] = assay: Induction of apoptosis in human HeLa cells assessed as increase of Bax protein expression up to 2.5 uM after 24 to 48 hrs by Western blot analysis; assay type: functional, cell-based; how it was run: as §3
HeLa [22] = assay: Induction of apoptosis in human HeLa cells assessed as caspase-3-mediated cleavage of PARP after 48 hrs by Western blot analysis; assay type: functional, cell-based; how it was run: as §3
A549 = assay: Antiproliferative activity against human A549 cells after 72 hrs by MTT assay; assay type: functional, cell-based; details: A549, 72 h; how it was run: as §1
K562 = assay: Antiproliferative activity against human K562 cells after 72 hrs by MTT assay; assay type: functional, cell-based; details: K562, 72 h
HeLa [23] = assay: Induction of apoptosis in human HeLa cells assessed as viable cells at 2.5 uM after 24 hrs using FITC-conjugated annexin V and propidium iodide staining by flow cytometry assay (RVb = 94.7 %); assay type: functional; details: read-out: Activity
[24] = Inhibition of tubulin polymerization after 20 mins by turbidimetry
HeLa [25] = assay: Cell cycle arrest in human HeLa cells assessed as reduction of cells at S phase at 1.25 uM after 24 hrs using propidium iodide staining by flow cytometry; assay type: functional, cell-based; how it was run: as §2
HeLa [26] = assay: Cell cycle arrest in human HeLa cells assessed as accumulation at G2/M phase at 1.25 uM after 24 hrs using propidium iodide staining by flow cytometry relative to control; assay type: functional; how it was run: as §2
HeLa [27] = assay: Induction of apoptosis in human HeLa cells assessed as necrotic cells at 2.5 uM after 24 hrs using FITC-conjugated annexin V and propidium iodide staining by flow cytometry assay (RVb = 1.9 %); assay type: functional
Jurkat [28] = assay: Antiproliferative activity against human Jurkat cells after 72 hrs by MTT assay; assay type: functional, cell-based

Question: For `CCOc1ccc(Nc2c(C(=O)c3cc(OC)c(OC)c(OC)c3)sc3ccccc23)cc1`, which Activity (HeLa [1]) is on record?
Answer: Active

Question: What about the IC50 (HeLa [2]) of the same compound?
Answer: 700 nM

Question: And the Activity (Jurkat [3])?
Answer: Dose-dependent effect

Question: What about the Activity (HeLa [4]) of the same compound?
Answer: 5.2%

Question: What about the Activity (HeLa [5]) of the same compound?
Answer: Active

Question: What about the Activity (HeLa [6]) of the same compound?
Answer: 13.4%

Question: What about the Activity (HeLa [7]) of the same compound?
Answer: 25.4%

Question: What about the Activity (Jurkat [8]) of the same compound?
Answer: 10%

Question: What about the Activity (Jurkat [9]) of the same compound?
Answer: 70%

Question: And the Activity (HeLa [10])?
Answer: Dose-dependent effect

Question: What about the Activity (HeLa [11]) of the same compound?
Answer: 14.4%

Question: And the IC50 (HL-60)?
Answer: 500 nM

Question: And the Activity (HeLa [12])?
Answer: 15.5%

Question: What about the Activity (HeLa [13]) of the same compound?
Answer: Active

Question: And the Activity (HeLa [14])?
Answer: 52%

Question: What about the Activity (HeLa [15]) of the same compound?
Answer: 24.9%

Question: And the viability at 5 µM (HeLa [16])?
Answer: 49.9%

Question: What about the Activity (HeLa [17]) of the same compound?
Answer: 6.4%

Question: What about the viability at 0.62 µM (HeLa [18]) of the same compound?
Answer: 64.9%

Question: What about the Activity (HeLa [19]) of the same compound?
Answer: tde

Question: And the Activity (HeLa [20])?
Answer: 6.8%

Question: And the Activity (HeLa [21])?
Answer: inactive

Question: What about the Activity (HeLa [22]) of the same compound?
Answer: Active

Question: And the IC50 (A549)?
Answer: 1400 nM

Question: And the IC50 (K562)?
Answer: 200 nM

Question: And the viability at 2.5 µM (HeLa [23])?
Answer: 49.4%

Question: What about the IC50 [24] of the same compound?
Answer: 7200 nM

Question: What about the Activity (HeLa [25]) of the same compound?
Answer: Active

Question: And the Activity (HeLa [26])?
Answer: 85%

Question: What about the Activity (HeLa [27]) of the same compound?
Answer: 19.3%

Question: And the IC50 (Jurkat [28])?
Answer: 300 nM
